Compound activity (PubChem BioAssay)
Candida biofilm = clotrimazole potentiators killing Candida biofilms, primary screen, with clotrimazole, Alamar Blue | C. albicans biofilm + clotrimazole | inhibition, % at 6 µM | 0.14% of 85,000 active | AID 834, 2007;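 active means inhibition above 20%; inactive means inhibition below 20%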;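 further: preformed 24 hr biofilms exposed to compound for 48 hr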
PostGolgi yeast = phenotypic screen on post-Golgi transport, primary screen; post-Golgi transport phenotypic cell assay; inhibition, % at 10 µM; 0.9% of 98,000 active;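 further: yeast cells grown in 1536-well plates; yeast grown about 18 h at 30C before absorbance read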
Ecoli tolC = growth inhibitors of E. coli tolC mutant, primary screen, strain BW25113 ΔtolC::kan, 384-well | growth inhibition, % at 10 µM (by protocol) | OD615 | 2.2% of 65,000 active | AID 573, 2007;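 active means growth inhibition at or above a cutoff equal to the mean over every tested compound plus 3 SD, cut at about 60% in these data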;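 further: growth measured after 20 h incubation at 37 °C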
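signal = optical density read at 615 nm | test system = E. coli ΔtolC::kan strain BW25113 | timing = 20 h compound exposure of bacteria at 37 °C | buffer or medium = LB medium plus 50 µg/mL kanamycin | compound dosing = 10 µM final, single dose | evaluation = % inhibition of E. coli growth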
PostGolgi ctrl = growth inhibition of yeast control strain, primary screen, counter-screen for post-Golgi transport modulator project. efflux-deficient yeast background strain, growth absorbance A615, 16 h. inhibition, % at 10 µM. 5% of 98,000 active. AID 738, 2007
FAK inh = FAK kinase inhibitors, primary screen, biochemical. Focal adhesion kinase 1 (Homo sapiens), Q05397. biochemical FAK kinase activity assay. inhibition, %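 (tested at 7 µM)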. 0.84% of 97,000 active. AID 727, 2007; in the data active means inhibition above about 19%
Pyk2 oligo antag = antagonists of Pyk2 self-association, primary screen, Q293 cells, FERM NanoBiT luminescence, HTS; AID 1347419, 2020; 0.83% of 99,000 active; stronger effect = lower value; z-score (the deposit names both 25 µM and 10 µM);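 active means Z-score of -3 or lower, scaled per plate to the spread of control and sample wells; inactive means z-score above -3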;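 further: negative z-score means lost luminescence so less FERM oligomerization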
Target sequence (Q14289 whole entry, looked up): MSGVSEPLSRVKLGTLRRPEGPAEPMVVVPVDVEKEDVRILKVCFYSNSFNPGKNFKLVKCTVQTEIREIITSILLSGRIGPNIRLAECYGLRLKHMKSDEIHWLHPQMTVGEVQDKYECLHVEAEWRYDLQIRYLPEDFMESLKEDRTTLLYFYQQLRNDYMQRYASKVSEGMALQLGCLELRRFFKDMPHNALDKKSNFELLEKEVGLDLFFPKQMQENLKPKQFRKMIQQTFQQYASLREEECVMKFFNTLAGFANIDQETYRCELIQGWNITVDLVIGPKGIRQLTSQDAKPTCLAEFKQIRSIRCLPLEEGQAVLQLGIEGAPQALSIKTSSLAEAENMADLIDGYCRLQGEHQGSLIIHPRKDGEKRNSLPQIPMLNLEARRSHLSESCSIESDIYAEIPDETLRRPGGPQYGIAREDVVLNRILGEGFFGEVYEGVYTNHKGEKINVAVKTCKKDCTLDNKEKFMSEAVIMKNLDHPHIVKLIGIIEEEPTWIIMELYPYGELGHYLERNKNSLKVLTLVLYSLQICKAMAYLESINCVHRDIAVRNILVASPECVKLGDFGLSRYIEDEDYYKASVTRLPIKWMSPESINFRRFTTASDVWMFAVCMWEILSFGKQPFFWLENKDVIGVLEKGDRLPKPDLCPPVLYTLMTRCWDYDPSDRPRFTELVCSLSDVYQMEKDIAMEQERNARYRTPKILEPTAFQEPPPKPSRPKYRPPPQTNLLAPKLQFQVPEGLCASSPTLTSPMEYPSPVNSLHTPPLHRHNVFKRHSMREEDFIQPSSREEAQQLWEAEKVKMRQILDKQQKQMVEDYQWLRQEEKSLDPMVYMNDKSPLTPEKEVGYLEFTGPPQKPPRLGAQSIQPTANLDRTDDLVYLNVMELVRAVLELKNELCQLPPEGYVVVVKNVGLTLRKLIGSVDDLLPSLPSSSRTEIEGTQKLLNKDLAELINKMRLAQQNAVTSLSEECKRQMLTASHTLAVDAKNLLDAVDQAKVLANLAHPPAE
Large screens that a line does not name were inactive. The list is not random: actives were taken first. Their share in the collection is about 6.9%. Unless noted, no stated cut-off is given here; in the data, active means inhibition above about 30%; inactive means the rest.

CCOC(=O)c1cnc(NCc2ccccc2)nc1C	none (no result: Candida biofilm, FAK inh)
COc1ccc(N(Cc2ccccc2)C(=O)CSc2nnc(Cn3nnc4ccccc43)o2)cc1	none (no result: Ecoli tolC)
Cc1nc(NC(=O)c2ccco2)sc1-c1csc(Nc2ccc(Cl)cc2)n1	PostGolgi ctrl 39 (no result: Candida biofilm, Ecoli tolC, Pyk2 oligo antag)
O=S(=O)(Nc1ccc(Cc2ccncc2)cc1)c1cccs1	none (no result: Candida biofilm, Ecoli tolC)
O=C(CCC(=O)N1CCCC1)Nc1nnc(C2CCCCC2)s1	none
COc1cccc(C(=O)Nc2ccc3nc(N4CCN(c5ncccn5)CC4)cc(C)c3c2)c1OC	PostGolgi ctrl 41 (no result: Candida biofilm, Pyk2 oligo antag)
CCCn1c(SCC#N)nc2c(c1=O)C1(CCCC1)Cc1ccccc1-2	none
CCN1C(=O)C2(C(C#N)=C(N)Oc3n[nH]c(-c4ccc(Cl)cc4)c32)c2ccccc21 (centres undefined)	Pyk2 oligo antag -3 (no result: Ecoli tolC)
Cc1nc2c(C(=O)NCc3ccc4c(c3)OCO4)c[nH]n2c(=O)c1Cl	none
COc1ccccc1NC(=O)c1ccc(Br)o1	none
Cc1ccccc1NC(=O)CN1C(=O)S/C(=C\c2cccn2-c2cccc(C(=O)O)c2)C1=O	none (no result: Candida biofilm, Ecoli tolC)
C/C(NCc1ccccc1)=C(\C#N)C(=O)NCc1ccccc1	none (no result: Ecoli tolC)
O=C(O)c1ccccc1C(=O)Nc1ccccc1	PostGolgi ctrl 40
COc1ccc(C2NC(=S)N(c3ccccc3)C(C)=C2C(=O)Nc2ccccc2)cc1 (centres undefined)	none (no result: Ecoli tolC)
CCOC(=O)N1CCN(S(=O)(=O)c2ccc(C)c(C)c2C)CC1	none
Cc1ccc(-n2c(-c3cccc(C)c3)n[nH]c2=S)cc1	none (no result: Ecoli tolC)
Oc1c(CN2CCc3ccccc3C2)cc(Cl)c2cccnc12	Ecoli tolC 64 (no result: Pyk2 oligo antag)
COC(=O)c1c(C)oc2ccc(N(C(=O)c3ccncc3)S(=O)(=O)c3ccccc3)cc12	none (no result: Candida biofilm, Ecoli tolC)
Cc1ccc2c(c1)cc(CN(Cc1ccco1)C(=O)COc1ccccc1)c1nnnn12	PostGolgi ctrl 42
CCOc1cccc(-c2nn3c(-c4ccco4)nnc3s2)c1	PostGolgi ctrl 43
COCc1nc2ccccc2n1Cc1ccc(Br)cc1	PostGolgi ctrl 36
O=C1Nc2ccccc2C12NCCc1c2[nH]c2ccccc12 (centres undefined)	none (no result: Ecoli tolC)
CCN1C(=O)C2(C(C#N)=C(N)Oc3n[nH]c(C(C)C)c32)c2ccccc21 (centres undefined)	none
Cc1cccc(NC(=O)c2ccccc2OCC(=O)c2ccccc2)c1	PostGolgi ctrl 30.3 (no result: Candida biofilm, Ecoli tolC)
CC(C)(C)n1nnnc1C(c1cccs1)N(Cc1cccnc1)Cc1ccccc1Cl (centres undefined)	none (no result: Ecoli tolC)
O=Cc1ccccc1Oc1ccccc1	none (no result: Candida biofilm, Ecoli tolC)
CC(=O)N(CCC(Cc1ccccc1)c1ccc2c(c1)OCO2)Cc1ccc(Cl)cc1 (centres undefined)	PostGolgi ctrl 36 (no result: Candida biofilm, Ecoli tolC)
O=C1NC(c2ccccc2)=C(c2nc3ccccc3s2)C(c2ccc(F)cc2)N1 (centres undefined)	PostGolgi ctrl 41, Pyk2 oligo antag -3.2 (no result: Ecoli tolC)
Cc1cc(C)c(NC(=O)C2CCCCN2C)c(C)c1 (centres undefined)	none (no result: Ecoli tolC)
N#CCSc1n[nH]c2nc3c(c(=O)n12)C1(CCCC1)Cc1ccccc1-3	Ecoli tolC 98 (no result: FAK inh)
Cc1ccccc1NS(=O)(=O)c1cc(C(=O)Nc2cccc(N(C)S(C)(=O)=O)c2)ccc1C	Pyk2 oligo antag -3 (no result: Candida biofilm, Ecoli tolC)
O=C(NCC(=O)N(c1cccnc1)C(C(=O)NCc1ccco1)c1ccccc1)c1ccco1 (centres undefined)	PostGolgi yeast 39.2
CC(=O)c1oc2ccccc2c1NC(=O)CN1CCCCC1	none (no result: PostGolgi yeast, Ecoli tolC, PostGolgi ctrl)
O=c1c2ccccc2nc(/C=C/c2ccc([N+](=O)[O-])o2)n1CCCO	PostGolgi yeast 91, PostGolgi ctrl 62 (no result: Candida biofilm, Ecoli tolC)
COc1ccccc1N1CCN(C(=O)c2oc3cc(C)c(C)cc3c2C)CC1	Ecoli tolC 72, PostGolgi ctrl 42
Oc1ccc(-c2nc3ccccn3c2NCc2ccc3c(c2)OCO3)cc1	none
OC1CCN(c2c3c(nc4cc(-c5cccc(F)c5)nn24)CCCC3)CC1	PostGolgi ctrl 88 (no result: FAK inh)
Clc1ccc(OCCn2ccnc2)c2ccccc12	Ecoli tolC 100
COc1ccnc(N2CCN(c3ccccc3)CC2)c1C#N	none (no result: Candida biofilm, Ecoli tolC)
COc1cc(C(=O)NCc2nnc(SCC(=O)N3CCC(C)CC3)o2)cc(OC)c1OC	none
